PfG6PD inh: PfG6PD (Plasmodium falciparum) enzyme inhibition. PfGluPho enzyme, NADPH resazurin-diaphorase fluorescence. inhibition, % at 20 µM. actives 0.78% (n = 350,000);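 active = inhibition reaching at least a set limit at 20 µM in the primary screen, cut at about 59% in these data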
G6PDH counter: counter-screen for G6PDH assay hits: L. mesenteroides G6PDH inhibition. Purified L. mesenteroides G6PDH, diaphorase/resazurin coupled fluorescence, 45 min. actives 0.12% (n = 200,000). AID 1020. inhibition, % at 5 µM; in the data active = inhibition above about 50%
HKDC1 inhibitor: HKDC1 (human) hexokinase inhibition; recombinant HKDC1, G6PDH/diaphorase resazurin coupled fluorescence; inhibition, % at 20 µM; actives 0.16% (n = 340,000); AID 493160;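 active = inhibition above about 35% when tested at 20 µM, limit read from the data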
Target sequence (Q2TB90 whole entry, looked up): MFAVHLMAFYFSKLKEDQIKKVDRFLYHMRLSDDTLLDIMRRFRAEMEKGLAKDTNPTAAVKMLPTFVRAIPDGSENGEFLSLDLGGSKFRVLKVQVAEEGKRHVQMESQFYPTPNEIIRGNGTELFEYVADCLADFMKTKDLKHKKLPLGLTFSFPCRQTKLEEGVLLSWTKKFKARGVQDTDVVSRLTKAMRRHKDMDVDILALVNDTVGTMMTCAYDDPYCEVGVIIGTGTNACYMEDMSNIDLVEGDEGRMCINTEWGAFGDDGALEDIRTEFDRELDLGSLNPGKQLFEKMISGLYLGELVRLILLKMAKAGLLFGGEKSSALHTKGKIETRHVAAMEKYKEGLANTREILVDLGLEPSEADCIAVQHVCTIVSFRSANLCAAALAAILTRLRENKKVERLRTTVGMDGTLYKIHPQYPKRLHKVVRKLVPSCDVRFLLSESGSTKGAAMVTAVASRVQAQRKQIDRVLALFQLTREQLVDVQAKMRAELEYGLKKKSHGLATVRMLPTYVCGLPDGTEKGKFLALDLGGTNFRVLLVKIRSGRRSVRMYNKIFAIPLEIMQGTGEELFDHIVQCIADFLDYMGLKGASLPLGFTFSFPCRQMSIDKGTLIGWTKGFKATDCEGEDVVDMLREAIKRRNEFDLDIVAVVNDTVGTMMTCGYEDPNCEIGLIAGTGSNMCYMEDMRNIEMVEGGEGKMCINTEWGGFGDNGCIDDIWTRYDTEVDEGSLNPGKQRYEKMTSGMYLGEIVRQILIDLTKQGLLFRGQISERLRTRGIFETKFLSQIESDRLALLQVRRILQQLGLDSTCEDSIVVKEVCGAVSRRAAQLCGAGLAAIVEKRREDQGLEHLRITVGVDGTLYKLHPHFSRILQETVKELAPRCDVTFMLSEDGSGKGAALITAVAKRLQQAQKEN
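Incubation: 90 min at room temperature in dark / Material: recombinant HKDC1 (HK5) hexokinase enzyme, produced in-house / Quantity: enzyme 5 µg/mL final / Compound: one dose of 20 µM, 1% DMSO / Reagent: glucose and ATP substrates / Buffer or medium: Tris pH 8.0 buffer with MgCl2, Tween-20, BSA, BME / Technique: resorufin fluorescence at 613 nm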
Diaphorase inh: counter-screen for diaphorase-based assays: diaphorase inhibitors and chemical oxidizers. actives 0.69% (n = 190,000). diaphorase resazurin-to-resorufin fluorescence, NADH, 16 min; bacterial (C. kluyveri) enzyme, not human. inhibition, % at 20 µM;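 active = primary screen inhibition at 20 µM above a set limit, cut at about 50% in these data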
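Assay system: diaphorase enzyme from Clostridium kluyveri. Quantity: enzyme working solution with 0.14 U/mL diaphorase. Schedule: reaction incubation of 16 min at room temperature. Technique: resorufin fluorescence, excitation 544 nm, emission 590 nm. Controls: No-NADH positive control and DMSO neutral control.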
Diaphorase act: activates diaphorase or chemically reduces, flagging diaphorase assay artifacts; Diaphorase/resazurin coupled assay, resorufin fluorescence, 16 min; stronger effect = higher value; 1 = vehicle wells, 0 = NADH-free wells; activation factor at 20 µM; actives 0.005% (n = 190,000); AID 1229;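 active = diaphorase activity raised at least twofold by the compound at 20 µM; inactive = activation factor below 2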
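Assay system: bacterial diaphorase enzyme (C. kluyveri) / Input: enzyme 0.07 U/mL final / Medium: 50 mM HEPES pH 7.4 with 4.542 mM MgCl2, 0.005% Tween 20 / Doses: single compound dose of 20 µM, 1% DMSO final / Incubation: 16 min enzyme reaction, ambient temperature / Signal: fluorescence, excitation 544 nm and emission 590 nm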
PfGluPho conf: PfG6PD inhibition, single-dose confirmed; recombinant PfGluPho, NADPH-diaphorase-resazurin fluorescence; shares compounds with PfG6PD inh; actives 34% (n = 2,400); inhibition, % at 20 µM;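 active = inhibition of at least 50% at 20 µM in any single replicate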
Diaphorase 10uM: inhibits diaphorase or oxidizes, flagging false PfG6PD hits; AID 504862; actives 39% (n = 820); shares compounds with PfG6PD inh; diaphorase-coupled resazurin reduction, fluorescence, NADPH 10 uM; inhibition, % at 20 µM;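 active = average inhibition reaching 50% or more with the compound at 20 µM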;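 also: resorufin red fluorescence formed as diaphorase reduces resazurin using NADPH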
Diaphorase 30uM: diaphorase inhibition or oxidation at 30 uM NADPH; shares compounds with PfG6PD inh; Diaphorase/resazurin coupled assay, resorufin fluorescence; inhibition, % at 20 µM; actives 29% (n = 820); AID 504863;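 active = inhibition averaging 50% or more, tested at 20 µM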
A number is an active result; n = inactive; x = not tested or not shown; ! = not active in a repeat. This is a sample that favours compounds with a hit; in the whole collection about 1.3% have one here.

SMILES | PfG6PD inh | G6PDH counter | HKDC1 inhibitor | Diaphorase inh | Diaphorase act | PfGluPho conf | others
CCOc1ccccc1NC(=O)NNC(=O)CCc1ccc(OC)cc1 | n | x | n | x | x | x
O=C1c2c(O)ccc(O)c2C(=O)c2c(NCCNCCO)ccc(NCCNCCO)c21 | 62! | x | n | x | x | n
Cn1cc(SCC(=O)NCc2ccc(F)cc2)c2ccccc21 | n | n | n | n | n | x
Cc1nc2ccc(NC3=NCCCCC3)cc2s1 | 64 | n | n | n | n | n
CC1CCN(S(=O)(=O)c2cccc3cccnc23)CC1 | n | x | n | x | x | x
CCOc1ccccc1NC(=O)CSc1nnc(-c2cnccn2)n1CC | 73 | n | n | n | n | n
O=C(c1cccc(C(=O)N2CCN(c3ncccn3)CC2)c1)N1CCN(c2ncccn2)CC1 | n | n | n | n | n | x
CC1=CC(C)(C)Nc2ccc(OC(=O)C(Cc3ccccc3)N3C(=O)c4ccccc4C3=O)cc21 (stereo not drawn) | n | n | n | n | n | x
O=C1c2ccccc2C(=O)c2c(Nc3ccc(CCO)cc3)ccc(O)c21 | n | x | n | x | x | x
Cc1ccc(N2CCN(S(=O)(=O)c3nnc(NC(=O)c4ccccc4)s3)CC2)cc1 | n | x | n | x | x | x
O=S(=O)(Nc1cccc2ccccc12)c1ccccc1 | n | x | n | x | x | x
Cc1ccc(S(=O)(=O)Oc2cccc(/C=N/Nc3ccc(C(=O)O)cc3)c2)cc1 | 98 | x | n | x | x | 67 | Diaphorase 10uM=60;Diaphorase 30uM=n
CC(C)Sc1nnc(NC(=O)c2ccc3c(c2)OCO3)s1 | 100 | x | n | x | x | 66 | Diaphorase 10uM=59;Diaphorase 30uM=n
CCN1/C(=C/C(=O)c2ccco2)Sc2ccccc21 | 77.2 | n | n | n | n | n
C=CCn1c2ccccc2c(=O)c2cc(C#Cc3ccccn3)ccc21 | 80.0 | x | n | x | x | n
N#CC1=C2SCN(Cc3ccccc3)CN2C(=O)CC1c1cccs1 (stereo not drawn) | 71 | n | n | n | n | n
CCc1ccc(/C=C2\SC(=S)N(CCCC(=O)NC3=NCCS3)C2=O)cc1 | n | x | x | x | x | x
CCc1ccc(Nc2n[n+](-c3ccccc3)c(-c3c(Cl)cccc3Cl)s2)cc1 | 80 | x | n | x | x | n
O=C(CSc1nc(C(F)(F)F)cc(=O)[nH]1)Nc1cccc2ccccc12 | n | x | n | x | x | x
CC(C(=O)Nc1cc([N+](=O)[O-])ccc1Cl)N1CCN(c2ccc(O)cc2)CC1 (stereo not drawn) | 59.5 | n | n | n | n | n
COc1ccc(-c2sc(Nc3ccccc3)n[n+]2-c2ccc(F)cc2)cc1Br | n | x | n | x | x | x
CN1CCN(C(=O)C[C@H]2C[C@H]3c4cc(NC(=O)NC5CCCCC5)ccc4O[C@H]3[C@@H](CO)O2)CC1 | n | x | x | x | x | x
Cc1ccc(NS(=O)(=O)c2ccccc2Cl)c2c1CC(C)(C)O2 | 109 | n | n | n | n | 59 | Diaphorase 10uM=n;Diaphorase 30uM=n
Cn1c(N)c(C(=O)COC(=O)c2cc(S(=O)(=O)N3CCOCC3)ccc2F)c(=O)n(C)c1=O | n | x | n | x | x | x
Cc1ccc(C(=O)Nc2ccc(O)cc2C(=O)O)cc1 | 66 | n | n | n | n | n
SMILES | PfG6PD inh | G6PDH counter | HKDC1 inhibitor | Diaphorase inh | Diaphorase act | PfGluPho conf | others
Cn1cc(S(=O)(=O)CC(=O)N2CCc3ccccc32)c2ccccc21 | 74.3 | n | n | n | n | 53.4 | Diaphorase 10uM=n;Diaphorase 30uM=n
CCOc1ccc(Cl)cc1CSc1n[nH]c(C)n1 | n | n | n | n | n | x
COc1ccc(CNc2nc3c(c(=O)[nH]c(=O)n3C)n2CCCc2ccccc2)cc1 | n | n | n | n | n | x
COc1ccc(-c2cc3c(=O)n(CC(=O)Nc4ccc(Cl)cc4)ncn3n2)cc1 | n | x | n | x | x | x
Cc1ccc(Cc2c(-c3ccc(F)cc3)nc3cc(C)ccn23)cc1 | 71 | x | x | x | x | n
COc1ccc(CCn2c(NN=C3CCCCC3)nc3c2c(=O)[nH]c(=O)n3C)cc1 | 106 | x | n | x | x | 81 | Diaphorase 10uM=n;Diaphorase 30uM=n
CCOC(=O)N1CCN(C(=O)Nc2ccc3oc(C)nc3c2)CC1 | 61.7 | n | n | n | n | n
CSc1ncccc1C(=O)NC1CCN(Cc2ccccc2)CC1 | n | x | n | x | x | x
COCc1cc(=O)n2[nH]c(C)cc2n1 | n | n | n | n | n | x
CCOC(=O)c1sc(=S)n(C)c1NC(=O)c1ccccc1 | 64 | n | n | n | n | n
Cc1ccc(NC2=C(NC(=O)c3ccccc3)C(=O)c3ccccc3C2=O)cc1Cl | 86.2 | n | n | n | n | 63.4 | Diaphorase 10uM=n;Diaphorase 30uM=n
CCOC(=O)C1=C(C)Nc2nc(=S)[nH]n2C1c1ccc(Cl)cc1 (stereo not drawn) | 60.6 | n | n | n | n | n
COc1ccc(-c2nc(N)ncc2-c2ccccc2OC)c(O)c1 | 74 | x | n | x | x | n
O=C(CCS(=O)(=O)c1ccc(F)cc1)N1CCOCC1 | n | x | n | x | x | x
Cc1ccc2nc(C)cc(SCC(=O)N/N=C/c3ccco3)c2c1 | n | x | n | x | x | x
Cc1ccc(N(O)C(C)(C)C)cc1 | 71.9 | x | n | x | x | n
O=C(CSc1ccccn1)Nc1nonc1[N+](=O)[O-] | 111.8 | x | n | x | x | 109.7 | Diaphorase 10uM=87.4;Diaphorase 30uM=90.9
S=c1[nH]cc(-c2ccccc2)[nH]1 | n | x | n | x | x | x
S=C(Nc1ccccn1)c1ccccn1 | 67 | n | n | n | n | n
COc1ccc(C)cc1NC(=O)COC(=O)Cc1c[nH]c2ccccc12 | n | x | x | x | x | x
CCN(c1cccc(C)c1)S(=O)(=O)c1cc2c3c(c1)CCC(=O)N3CCC2 | n | x | n | x | x | x
COc1cccc(NC(=O)COC(=O)CNC(=O)C2CCCCC2)c1 | n | x | n | x | x | x
CC(=O)Nc1ccc2c3c(cccc13)CC2 | n | x | n | x | x | x
Cc1ccc(-n2nc3c(=O)n(CCCC(=O)N4CCC(C(N)=O)CC4)nc(C)c3c2C)cc1 | n | x | n | x | x | x
CCCn1cc(S(=O)(=O)CC(=O)N2CCc3ccccc32)c2ccccc21 | n | n | n | n | n | x
SMILES | PfG6PD inh | G6PDH counter | HKDC1 inhibitor | Diaphorase inh | Diaphorase act | PfGluPho conf | others
CC(C)(C)C1=Nn2c(nnc2-c2n[nH]c3c2CCC3)SC1 | 60 | n | n | n | n | n
CCOC(=O)c1cnc2c(OC)cccc2c1Nc1ccc2c(c1)OCCO2 | 68.3 | n | n | n | n | n
c1csc(-c2nn3c(Cn4nnc5ccccc54)nnc3s2)c1 | n | n | n | n | n | x
COC(=O)c1cc(C)[nH]c2c(C)cc3nc4ccccc4c3c12 | 71 | x | n | x | x | n
CCOC(=O)C1=C(C)Nc2nc(SCC)nn2C1c1ccc(OC)cc1 (stereo not drawn) | n | n | n | n | n | x
C[C@H](CO)N1C[C@H](C)[C@@H](CN(C)S(=O)(=O)c2ccccc2)Oc2c(NS(=O)(=O)c3ccccc3)cccc2C1=O | n | x | n | x | x | x
